# DAX1 inh-1 – NR0B1 (DAX1) inhibition. P51843. HEK293 Gal4-DAX1 luciferase reporter, luminescence. inhibition, % at 6.75 µM. 340,000 compounds, 0.99% hits;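 active = inhibition above the mean over all tested compounds plus 3 SD, cut at about 4.2% in these data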;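 note: 0% = DAX1-transfected cells with DMSO and 100% = empty-vector control cells with DMSO; inhibition shows as a rise in luminescence from relieved DAX1 repression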
# NR2E3 ag-1 – agonists of human nuclear receptor NR2E3; GST-NR2E3/biotin-RetCOR TR-FRET, 1536-well; inhibition of corepressor binding, % at 4.78 µM; 320,000 compounds, 0.12% hits; AID 2300;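 active = percent inhibition above the cutoff of mean plus 3 SD of all tested compounds, set per screening campaign, cut at about 20% in these data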;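 note: 0% = DMSO wells and 100% = biotin wells as full block of FRET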
# Target sequence (Q9Y5X4 whole entry, looked up): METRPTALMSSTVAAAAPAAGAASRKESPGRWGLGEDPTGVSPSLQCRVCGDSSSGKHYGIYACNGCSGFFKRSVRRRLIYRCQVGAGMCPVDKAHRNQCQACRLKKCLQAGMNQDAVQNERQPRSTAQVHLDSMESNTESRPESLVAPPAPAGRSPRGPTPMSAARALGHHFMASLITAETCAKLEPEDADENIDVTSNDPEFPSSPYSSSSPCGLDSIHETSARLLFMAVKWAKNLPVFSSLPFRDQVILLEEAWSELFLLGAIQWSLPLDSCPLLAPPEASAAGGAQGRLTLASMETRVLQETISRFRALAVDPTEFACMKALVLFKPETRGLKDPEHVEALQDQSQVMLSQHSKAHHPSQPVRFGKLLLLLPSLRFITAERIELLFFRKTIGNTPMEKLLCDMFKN
#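 Format: 1536-well format; test system: GST-NR2E3 and biotin-RetCOR proteins; read-out basis: percent inhibition of TR-FRET ratio; timing: 5 h incubation at 4 °C; detection: time-resolved FRET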
# DAX1 inh-2 – DAX1 (NR0B1) inhibition, primary screen; HEK293T StAR-luciferase reporter, SF-1/DAX-1 repression relief; inhibition, % at 6.8 µM; 370,000 compounds, 1.1% hits;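 active = inhibition above the mean over all tested compounds plus 3 SD, cut at about 3.6% in these data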;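 note: 0% = DAX-1 cells with DMSO and 100% = cells lacking DAX-1 with DMSO; higher inhibition means more luminescence from relief of DAX-1 repression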
# JMJD2C inh – human JMJD2C demethylase inhibition. Q9H3R0. GST-JMJD2C(1-420) H3K9me3 demethylation, DELFIA europium. inhibition, % at 2.35 µM. 330,000 compounds, 0.069% hits;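 active = more than half of a compound's replicate wells show inhibition beyond 50%, single wells judged on their own value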;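 note: signal counts dimethyl H3K9 product captured on neutravidin plate; 0% = median of DMSO wells and 100% = 0.3 times that DMSO median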
# SMARCA2 act – increases SMARCA2 function in MMTV reporter cells; MG213 cells, MMTV-luciferase reporter, dexamethasone, overnight; activation, % at 9.1 µM; 370,000 compounds, 1% hits; AID 652017; in the data active = activation above about 7.8%;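 note: 0% = vehicle wells and 100% = reference activator wells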
# NR2E3 ag-2 – agonists of human NR2E3 nuclear receptor; 360,000 compounds, 0.35% hits; AID 602229; inhibition of corepressor binding, % at 3.98 µM; CHO-S Gal4-NCOR/VP16-NR2E3 two-hybrid, luciferase; Q9Y5X4;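 active = inhibition above the mean of all tested compounds plus 3 SD, cut at about 70% in these data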;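 note: 0% = DMSO with NR2E3 transfected cells and 100% = cells lacking NR2E3 construct; higher means lower luciferase signal from less NR2E3 corepressor binding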
# An asterisk follows results filed as active; i = inactive; . = no result given. A selection: hits, their analogues and other compounds. The true share with any hit is near 3.2%.
SMILES,DAX1 inh-1,NR2E3 ag-1,DAX1 inh-2,JMJD2C inh,SMARCA2 act,NR2E3 ag-2
O=C(Nc1ccc(F)cc1F)c1ccc(S(=O)(=O)NCc2ccco2)cc1,0,.,-1,9,-1,0
O=C(CN1CCC(NC(=O)Nc2ccc(Cl)cc2)CC1)Nc1ccc2c(c1)OCCO2,.,.,0,.,-7,.
COc1ccc(N=Cc2nc(-c3ccccc3)oc2OC(=O)c2ccccc2)cc1,1,1,3.7*,4,4,-119
COC(=O)[C@@]12CCCCC3=C1N(CCC3)C(=O)[C@H]2CC(=O)NCCCN1CCCC1=O,.,.,1,.,-3,.
O=C(C1CC1)N1CCC(C(O)(c2ccccc2)c2ccccc2)CC1,5.1*,0,0,-3,0,3
COC(=O)[C@]12C[C@H](CC(=O)N3CCSCC3)C(=O)N(Cc3ccc(Cl)cc3Cl)C1=C[C@H](COCc1ccccc1)O[C@@H]2C,.,.,0,.,3,.
COCCNC(=O)c1cc2c(s1)-c1ccc(Cl)cc1SC2,5.0*,.,2,7,3,-115
CC(C)CNC(=O)OCc1cn(Cc2cccc(C(F)(F)F)c2)nn1,.,.,1,.,-1,.
COc1cc(N2CCOCC2)ncn1,4.8*,-3,0,7,-1,-29
COc1ccc2c(c1)CN1C(=O)N(Cc3ccccc3)S(=O)(=O)CC21 (stereo not given),.,.,-1,.,6,.
COc1ccc(-n2c(SCC(=O)NN=Cc3c(O)ccc4ccccc34)nnc2-c2ccc(C(C)(C)C)cc2)cc1,.,.,-1,.,-4,.
CCOC(=O)[C@]12CCCCC/C=C\1N(CCc1ccc(Cl)cc1)C(=O)[C@H]2CC(=O)NCCC(C)C,.,.,-1,.,-1,.
CC(C)OC(=O)CSc1nnc(-c2ccc(C(C)(C)C)cc2)n1N,5.0*,-2,1,0,-1,-42
CNS(=O)(=O)c1ccc(NC(=O)c2cnn3c(C(F)F)cc(-c4ccccc4)nc23)cc1,1,-1,0,4,0,11
C/C(=N\NC(=O)c1cc(C)oc1C)c1ccc2ccccc2c1,4.4*,5,0,-24,3,-50
C=CCOC(=O)N1CCN(C(=O)c2ccc3c(c2)nc(C)n3C2CCCC2)CC1,.,.,0,.,-7,.
CN(Cc1cccs1)C(=O)CCc1c[nH]c2ccccc12,2,-1,0,3,3,-9
Cc1c(C)c2ccc(OCC(=O)Nc3cccnc3)c(C)c2oc1=O,1,-5,3.7*,25,0,-27
Brc1ccc(-c2cn3ccccc3n2)s1,1,3,4.3*,-1,1,-193
NS(=O)(=O)c1ccc(NC(=O)CN2C(=O)C3C4C=CC(C4)C3C2=O)cc1 (stereo not given),5.5*,2,1,-6,-1,-13
O=C(Nc1ccccn1)c1ccc(S(=O)(=O)N2CCCCCC2)cc1,1,4,4.3*,-2,3,-8
c1ccc(CCNc2nc3ccccc3n3nnnc23)cc1,1,0,0,-8,0,2
COC(=O)/C(C#N)=C/c1c[nH]c2ccccc12,3,2,0,-1,1,-6
Cc1ccc(S(=O)(=O)N[C@H](C(=O)N2CCC(C(=O)N[C@@H](CC(=O)O)C(=O)O)CC2)C(C)C)cc1,8.8*,4,1,i,-3,-14
CCOc1ccc(NS(=O)(=O)c2ccc(C(=O)N3CCN(c4ncccn4)CC3)cc2)cc1,-1,6,-4,1,-4,29
SMILES,DAX1 inh-1,NR2E3 ag-1,DAX1 inh-2,JMJD2C inh,SMARCA2 act,NR2E3 ag-2
Cn1c(=O)c2nc(-c3ccccc3)c(-c3ccccc3)nc2n(C)c1=O,4.5*,0,0,4,-3,1
COc1ccc(C2/C=C\CN(C(=O)OCC3c4ccccc4-c4ccccc43)CC(=O)N2Cc2cccc(F)c2)cc1 (stereo not given),-1,.,3.7*,.,-3,-30
CCOC(=O)c1c(C)[nH]c(C=Nc2ccc(OC)cc2)c1O,2,-5,1,-11,-1,-16
C=C(C1=CCN(S(=O)(=O)C(C)(C)C)[C@H]1CCO)c1ccccc1,5.8*,.,-1,.,4,-4
CC(C)NC(=O)N(C)C[C@H]1Oc2ccc(NS(=O)(=O)c3ccccc3)cc2C(=O)N([C@H](C)CO)C[C@H]1C,-1,.,0,54*,1,10
O=C1NC(=S)CN1c1ccccc1,5.6*,-3,0,6,2,-5
CN(C)CCNc1nc2sc3c(c2c(=O)n1CCc1ccccc1)CCCCC3,7.0*,1,1,-16,4,-9

# Compound activity (PubChem)
